KCNQ1 act: potentiators or activators of KCNQ1 channel, primary screen, cell-based, thallium flux, high-throughput | Potassium voltage-gated channel subfamily KQT member 1 (Homo sapiens), P51787 | CHO-K1 KCNQ1, thallium flux FluxOR fluorescence; stronger effect = higher value | B-score at 10 µM | 310,000 tested, 0.35% active;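 active = fluorescence ratio B-score, a plate-corrected score, at least three library SD, with initial intensity B-score within 5 SD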
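Material: CHO-K1 cells stably expressing KCNQ1. Medium: assay buffer for compound exposure, DMSO matched across wells. Reagent: K+/Tl+ depolarizing stimulus. Compound dosing: single-concentration screen. Times: 37 °C overnight plating, 90-min dark dye load, 20-min compound pretreatment. Technique: FluxOR Tl+ flux fluorescence.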
KCNK9 inh: KCNK9 potassium channel inhibitors, primary screen, HEK293 cells, thallium flux. AID 488922, 2010. Potassium channel subfamily K member 9 (Homo sapiens), Q9NPC2. 310,000 tested, 1.2% active. FluxOR thallium flux fluorescence; stronger effect = lower value. B-score at 10 µM;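 active = ratio B-score over 3 SD below the library mean, with starting fluorescence within 5 SD of its mean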;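 also: negative B-score means less thallium flux so channel inhibition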
KCNQ1 block: inhibitors of human KCNQ1 channel, primary screen, cell-based, thallium flux, high-throughput; CHO-K1 KCNQ1, FluxOR thallium flux fluorescence; stronger effect = higher value; 310,000 tested, 1.3% active; B-score at 10 µM; Potassium voltage-gated channel subfamily KQT member 1 (Homo sapiens), P51787; AID 2642, 2010;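 active = compounds whose thallium flux B-score, printed positive for inhibition, exceeds three library SD while starting fluorescence stays within three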;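 also: channel opened by potassium depolarization with thallium stimulus after 20 min compound exposure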
hERG protect: hERG rescue from dofetilide block, primary screen, cell-based, CHO-hERG, FluxOR thallium flux, dofetilide IC70 | Voltage-gated inwardly rectifying potassium channel KCNH2 (Homo sapiens), Q12809 | dofetilide IC70 present | activation (rescue from dofetilide block), less the hit threshold, % at 10 µM | 310,000 tested, 0.51% active | AID 1511, 2009;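 active = activation above the mean of controls blocked by dofetilide plus 5 SD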;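 also: thallium influx through hERG after potassium depolarization seen as dye fluorescence rise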
KCNK3 block: human KCNK3 channel inhibitors, primary screen, CHO cells, FluxOR thallium flux, B-score; B-score at 10 µM; FluxOR fluorescence; stronger effect = lower value; 340,000 tested, 0.84% active;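 active = B-score under library mean minus 4 SD, starting fluorescence ratio at most library mean plus 5 SD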;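 also: more negative B-score means stronger inhibition of thallium flux through KCNK3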
PHOSPHO1 inh: PubChem AID 1565. recombinant PHOSPHO1, absorbance phosphatase assay. 290,000 tested, 1.1% active. inhibition, % at 13.3 µM; in the data active = inhibition above about 60%
Each line names hits and unclear results; the compound was inactive in the other large screens. A selection: hits, their analogues and other compounds. The true share with any hit is near 4%.

COc1ccccc1OCc1nnc(SCC(=O)NCc2ccco2)n1Cc1ccco1	PHOSPHO1 inh 65
COc1ccccc1NC(=S)NNC(=O)c1cc(C)n(C)n1	PHOSPHO1 inh 69.6
N#Cc1ccc(C(=O)NC(=S)N2CCOCC2)cc1	none (no result: KCNQ1 act, KCNK9 inh, KCNQ1 block, hERG protect, PHOSPHO1 inh)
O=C(CCc1ccccc1)NNC(=S)NC(=O)c1ccccc1	none
Cc1ccc(NC(=O)Nc2ccccc2F)cc1S(=O)(=O)N1CCOCC1	KCNK3 block -10 (no result: KCNQ1 act, KCNK9 inh, KCNQ1 block, hERG protect, PHOSPHO1 inh)
COc1ccccc1CNC(=O)c1ccccc1NS(C)(=O)=O	none
Cc1cccc(Nc2n[nH]c(=S)s2)c1C	PHOSPHO1 inh 100
COc1cc(NC(=O)c2ccc(C(=O)c3ccccc3)cc2)cc(OC)c1OC	none
O=C(c1cc2ncc(CCCl)cn2n1)N1CCCCCC1	none
O=C(Nc1cccc(C(=O)N2CCN(c3ccc(F)cc3)CC2)c1)c1ccccc1	none
CC1CCCCC1NC(=O)COC(=O)c1c2c(nc3ccccc13)/C(=C\c1ccco1)CC2 (centres undefined)	KCNK3 block -11.2 (no result: KCNQ1 act, KCNK9 inh, KCNQ1 block, hERG protect, PHOSPHO1 inh)
CSc1nc2c(c(=O)[nH]1)C(c1ccc(Br)cc1)CC(=O)N2 (centres undefined)	hERG protect 11
O=C(NNc1ccccc1[N+](=O)[O-])Nc1ccc(Cl)c(Cl)c1	none
c1ccc(-c2nnsc2-c2ncc[nH]2)cc1	hERG protect 4.7
Cc1cc(C(=O)CSc2nnc3ccccn23)c(C)n1-c1ccccc1	none
COc1cccc(NC(=O)c2ccccc2)c1	none (no result: KCNQ1 act, KCNK9 inh, KCNQ1 block, hERG protect, PHOSPHO1 inh)
C/C(=N\NC(=O)C1(C)CC1(Br)Br)c1cccc(NC(=O)C(C)(C)C)c1 (centres undefined)	none
O=C(CSc1nnc(-c2cc3ccccc3cc2O)n1Cc1ccco1)c1ccc(F)cc1	PHOSPHO1 inh 81.4
O=c1oc2ccccc2cc1-c1csc(Nc2nc3c(F)cccc3s2)n1	KCNK9 inh -7.57
COc1cc(C(=O)N2CCN(C/C=C/c3ccccc3)CC2)cc(OC)c1OC	none
Fc1ccccc1C1CC(c2ccco2)=Nc2ccccc2S1 (centres undefined)	KCNK9 inh -6.9
O=C(N/N=C/c1ccccn1)c1sc2ccccc2c1Cl	KCNQ1 act 17
O=C(CSc1nnc(-c2ccc(OC(F)F)cc2)o1)NC(=O)NCc1ccco1	PHOSPHO1 inh 74
Cc1ccc(Cc2c(C)[nH]c(=S)[nH]c2=O)cc1	none
Cc1cc2nc(N)sc2cc1[N+](=O)[O-]	hERG protect 5.0
c1ccc(CCn2nnnc2CN2CCCc3ccccc32)cc1	PHOSPHO1 inh 64
CCOC(=O)N1CCN(S(=O)(=O)c2ccc3c(c2)OCC(=O)N3)CC1	hERG protect 10
CC1(C)CC(=O)c2c(O)cc(OCC(=O)Nc3ccc(S(N)(=O)=O)cc3)cc2O1	none
O=C(NNc1c2ccccc2nc2ccccc12)c1cccc(O)c1	none
S=c1[nH]nc(Cc2sc(-c3ccccc3)nc2-c2ccccc2)o1	PHOSPHO1 inh 90
c1ccc(-c2noc(CN3CCOCC3)n2)cc1	none
COc1ccc(Cn2nnnc2C(C(C)C)N(Cc2ccco2)Cc2cccs2)cc1 (centres undefined)	KCNK9 inh -7.6
Cc1n[nH]c(=O)c2c(NC(=O)CSc3nn(-c4ccc(F)cc4)c(=S)s3)oc(C)c12	KCNQ1 block 6 (no result: PHOSPHO1 inh)
COc1ccccc1C(CCN(Cc1ccccc1)C(C)=O)c1ccco1 (centres undefined)	none
C[n+]1ccc(/C=C/c2cccs2)cc1	PHOSPHO1 inh 74
